STAT3 inh = IL-6 driven STAT3 reporter inhibitors, primary screen, U3A cells, luciferase, luminescence, MLSCN library; IL-6 STAT3-luciferase reporter; host cell line lacks STAT1; inhibition, % at 5.5 µM; 190,000 compounds, 0.89% hits; AID 862, 2007;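 active means inhibition above the mean inhibition across all screened compounds plus 3 SD, cut at about 44% in these data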
NF-kB neuron act = activators of NF-kB expression in neurons, primary screen, cell-based, HTS; human neuronal cells, NF-kB reporter expression; active compounds read high; fold change at 12.5 µM; 190,000 compounds, 1.6% hits; in the data active means fold change above about 3.3
STAT1 blocker = STAT1 signaling inhibitors, primary screen, cell-based, HTS, luciferase reporter; NIH 3T3 STAT1-luciferase reporter, IFN-gamma, luminescence; inhibition, % at 5.5 µM; 200,000 compounds, 0.35% hits;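 active means inhibition above a set limit, the mean inhibition across all tested compounds plus 3 SD, cut at about 34% in these data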
STAT3 activator = IL-6 driven STAT3 reporter potentiators, primary screen, U3A cells, luciferase, luminescence, MLSCN library | IL-6 STAT3-luciferase reporter; 100% = signal with IL-6 EC80 alone | activation (% of control), % at 5.6 µM | 190,000 compounds, 0.91% hits | AID 871, 2007;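 active means activation above the screen-wide mean of compound activation plus 3 SD, cut at about 130% in these data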
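Material: human STAT1-deficient U3A cells with stable STAT3-luciferase reporter / Probe or stimulus: IL-6 stimulus at 33 ng/mL final / Schedule: 1 h compound pre-exposure, 6 h IL-6 stimulation, 37 °C / Technique: luminescence / Read-out basis: percent of IL-6-only median luminescence / Control set: IL-6-only high control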
APP 5'UTR act = activators of APP 5'UTR luciferase reporter, primary screen, SH-SY5Y cells | 190,000 compounds, 1% hits | AID 1276, 2008 | activation, % at 2 µM | SH-SY5Y APP 5'UTR luciferase reporter, luminescence; zero percent = DMSO vehicle wells;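 active means activation above a set limit, based on mean plus 3 SD of controls, cut at about 140% in these data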
STAT1 activator = STAT1 signaling activators, primary screen, cell-based, HTS, luciferase reporter; NIH 3T3 STAT1-luciferase reporter, IFN-gamma, luminescence; 100% = IFN-gamma alone, no compound; activation (% of control), % at 5.5 µM; 200,000 compounds, 2.6% hits; AID 932, 2007;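 active means activation above the screen-wide mean activation plus 3 SD, cut at about 130% in these data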
STAT1 activ conf = STAT1 signaling activators, confirmation, cell-based, HTS, luciferase reporter | NIH 3T3 STAT1-luciferase reporter, IFN-gamma potentiation, luminescence; 100% = IFN-gamma EC80 alone, no compound | activation (% of control), % at 5.7 µM | 1,200 compounds, 97% hits | shares compounds with STAT1 activator;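 active means activation above a set limit carried over from the earlier primary STAT1 screen, cut at about 140% in these data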
NFkB act STAT1ct = NF-kB reporter activators, TNF-alpha stimulated, counter-screen for STAT1 activator project, cell-based, HEK293T, luciferase luminescence; 100% = TNF-alpha with vehicle only; shares compounds with STAT1 activator; activation (% of control), % at 5.7 µM; 1,200 compounds, 43% hits;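 active means activation above the mean of solvent-only control wells plus 3 SD, set per campaign, cut at about 130% in these data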;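 further: TNF-alpha given at a submaximal dose yielding about 80% of full reporter signal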
STAT3 act STAT1c = STAT3 reporter activation by STAT1 hits, confirmation, counter-screen for STAT1 activator project, U3A cells, luciferase, luminescence. shares compounds with STAT1 activator. IL-6; cells lack STAT1; 100 = IL-6 alone, no compound effect. activation (% of control), % at 5.7 µM. 1,200 compounds, 46% hits;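 active means activation above the solvent-only control well mean plus 3 SD, set per plate batch, cut at about 110% in these data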;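 further: higher means more STAT3 reporter activation so hits are non-selective activators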
Each line names hits and unclear results; the compound was inactive in the other large screens (follow-up assays come after a bar, where shown). Sampled rows, rich in hits. Any-hit rate of the full collection: about 5.1%.

COc1ccc(C(C#N)N2CCC(c3ccccc3)=N2)cc1OC (stereo not drawn)	none
CCCCS(=O)(=O)/C=C\C=C/S(=O)(=O)CCCC	STAT1 activator 307 | STAT1 activ conf 210 | NFkB act STAT1ct inactive | STAT3 act STAT1c inactive
Cc1ccc(/C=N/Nc2nc3ccccc3s2)o1	NF-kB neuron act 6.4, APP 5'UTR act 167, STAT1 activator 154 | STAT1 activ conf 264 | NFkB act STAT1ct inactive | STAT3 act STAT1c 129
CCOc1cccc(C(=O)NC(=S)Nc2ccc(Cl)cc2C(=O)O)c1	none
COc1ccc(CC(=O)N2CCN=C2SCc2cccc([N+](=O)[O-])c2)cc1	none
COc1cc(C(=O)NCCOc2cccc3cccnc23)cc(OC)c1OC	none
Cc1cccc(OCCCC(=O)Nc2ccc3c(c2)OCO3)c1	none
Cc1c(NC2=CC(=O)CCC2)c(=O)n(-c2ccccc2)n1C	none
O=C(/C=C/Nc1ccc(F)c(F)c1)c1cccs1	NF-kB neuron act 9.8, APP 5'UTR act 144, STAT1 activator 169 | STAT1 activ conf 229 | NFkB act STAT1ct inactive | STAT3 act STAT1c 132
O=C(CNC(=O)c1ccc(Cl)cc1)Nc1ccccc1C(F)(F)F	none
CC(=Nc1ccc(O)cc1)c1sc2ccccc2c1O	NF-kB neuron act 13, APP 5'UTR act 171, STAT1 activator 170 | STAT1 activ conf 230 | NFkB act STAT1ct 150 | STAT3 act STAT1c inactive
O=c1[nH]cnc2scc(-c3ccc(-c4ccccc4)cc3)c12	STAT1 activator 159 | STAT1 activ conf 214 | NFkB act STAT1ct inactive | STAT3 act STAT1c inactive
O=c1cc(O)n(-c2ccccc2)c(=S)[nH]1	none
CCN(CC)c1ccc(C(=O)Nc2ccccc2)cc1[N+](=O)[O-]	STAT1 activator 160 | STAT1 activ conf 163 | NFkB act STAT1ct inactive | STAT3 act STAT1c inactive
CC(Sc1nnc(Cc2cccs2)n1C1CCCCC1)C(=O)N1CCc2ccccc21 (stereo not drawn)	none
Cc1cc(C)n(-c2ccc(C(=O)Nc3ccccn3)cc2)n1	NF-kB neuron act 4.1, APP 5'UTR act 142, STAT1 activator 156 | STAT1 activ conf 181 | NFkB act STAT1ct inactive | STAT3 act STAT1c inactive
O=C(Nc1ccc(/C=C/c2nc3ccccc3o2)cc1)c1c(F)cccc1F	APP 5'UTR act 208, STAT1 activator 175 | STAT1 activ conf 205 | NFkB act STAT1ct inactive | STAT3 act STAT1c inactive
CCNC(=S)N/N=C/c1ccc(OCc2ccc(C(=O)OC)cc2)cc1	none
Cc1ccc2nc(-c3ccc(NC(=O)c4ccco4)cc3)[nH]c2c1	STAT1 activator 160 | STAT1 activ conf 187 | NFkB act STAT1ct 136 | STAT3 act STAT1c inactive
C/C(=N/NC(=O)c1ccco1)c1ccc(NC(=O)c2ccc(F)cc2)cc1	STAT1 activator 155.3 | STAT1 activ conf inactive | NFkB act STAT1ct inactive | STAT3 act STAT1c inactive
CCCn1nnc(NC(=O)c2ccc3ccccc3c2)n1	STAT1 activator 154 | STAT1 activ conf inactive | NFkB act STAT1ct inactive | STAT3 act STAT1c inactive
COc1ccc(CCn2c(N3CCN(C)CC3)nc3c2c(=O)[nH]c(=O)n3C)cc1	none
O=C(Nc1ccc2nc3ccccc3nc2c1)c1ccccc1	NF-kB neuron act 3.8, APP 5'UTR act 198, STAT1 activator 190 | STAT1 activ conf 230 | NFkB act STAT1ct 136 | STAT3 act STAT1c inactive
COc1cccc(Nc2ncnc3ccccc23)c1	none
Cc1ccc(NC(=O)c2ccc(NS(=O)(=O)c3c(C)noc3C)cc2)cc1C	none
COc1ccc2cc(-c3csc(-c4cccnc4)n3)ccc2c1	none
Cc1ccsc1/C=N/NC(=O)Nc1ccccc1	NF-kB neuron act 4, APP 5'UTR act 147, STAT1 activator 172 | STAT1 activ conf 192 | NFkB act STAT1ct inactive | STAT3 act STAT1c inactive
O/N=C(/CCc1ccccc1)c1ccc2c(c1)OCCO2	STAT1 activator 155 | STAT1 activ conf 155 | NFkB act STAT1ct inactive | STAT3 act STAT1c inactive
Cc1cc(C(=O)CN2C(=O)NC(CC(C)C)C2=O)c(C)n1-c1ccccc1F (stereo not drawn)	STAT1 activator 153 | STAT1 activ conf 183 | NFkB act STAT1ct 135 | STAT3 act STAT1c 131
COc1ccc2c(c1)Cc1sc(NC(=O)c3ccco3)nc1-2	NF-kB neuron act 3.9, APP 5'UTR act 186, STAT1 activator 189 | STAT1 activ conf 199 | NFkB act STAT1ct 147 | STAT3 act STAT1c inactive
COc1ccc(-c2cn3cc(C)ccc3n2)cc1Br	NF-kB neuron act 6.8, APP 5'UTR act 164, STAT1 activator 175 | STAT1 activ conf 236 | NFkB act STAT1ct inactive | STAT3 act STAT1c inactive
C=CCn1c(=O)c(C(=O)Nc2ccccc2S(N)(=O)=O)c(O)c2ccccc21	STAT1 activator 171 | STAT1 activ conf 187 | NFkB act STAT1ct inactive | STAT3 act STAT1c 146
COC(=O)c1c(-c2ccccc2)csc1NC(=O)c1ccco1	STAT1 activator 174 | STAT1 activ conf 194 | NFkB act STAT1ct 135 | STAT3 act STAT1c inactive
CN(C(=O)CCCN1C(=O)c2cccc3cccc(c23)C1=O)c1ccccc1	none
Nc1cc(=O)[nH]c(SC/C=C/c2ccccc2)n1	none
Cc1ccc(OCC(=O)NC2CCCC2)c(C)c1	none
CCc1ccc(NC(=O)N2CCC(c3ccccc3)C2)cc1 (stereo not drawn)	NF-kB neuron act 4.32, APP 5'UTR act 164.0, STAT1 activator 161.0 | STAT1 activ conf 182.4 | NFkB act STAT1ct inactive | STAT3 act STAT1c inactive
O=C(COc1cccc(Oc2ccccc2)c1)Nc1ccc(SC(F)F)cc1	none
O=C(CN1CCCCC1)NNc1nc(-c2ccccc2)c2cc(Cl)ccc2n1	none
COc1ccccc1NC(=S)N/N=C/c1ccc(O)cc1	NF-kB neuron act 4.01, STAT1 activator 159.2 | STAT1 activ conf 209.4 | NFkB act STAT1ct inactive | STAT3 act STAT1c inactive
